High-throughput results from PubChem.
Rev-erbA mod: modulates human Rev-erb alpha binding to DNA; P20393; Rev-erbα–FITC-DNA binding, fluorescence polarization, 90 min; activity, % at 10 µM; 0.79% of 370,000 active;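 active = activity above about 14%, limit read from the data; passing the limit was not always enough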;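 note: 0% = DMSO wells with 35 nM protein and 100% = DMSO wells with 750 nM protein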
NTR1 ag: agonists of human neurotensin receptor NTR1 | P30989 | NTR1-U2OS beta-arrestin-GFP spot imaging, agonist mode | activation, % at 20 µM | 0.17% of 330,000 active | AID 493036;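 active = activation at or above 40% of the spot to cytoplasm intensity ratio, with at least 20 cells analyzed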;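 note: 0% = DMSO without peptide and 100% = 100 nM NTR1 peptide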
PG9 Ab binder: binds the HIV-1 gp120 antibody PG9. TR-FRET gp120-PG9 antibody binding. inhibition, % at 6.7 µM. 0.43% of 360,000 active. AID 624416; in the data active = inhibition above about 8.5%
MC4R antag cAMP: antagonists of human melanocortin 4 receptor (MC4R); P32245; MC4R-expressing cells, MTII-stimulated cAMP, LANCE TR-FRET; inhibition, % at 6.5 µM; 0.48% of 360,000 active; AID 540295;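 active = inhibition above its plate's cutoff, the mean of tested wells on that plate plus 3 SD, cut at about 29% in these data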;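 note: 0% = Melanotan II alone and 100% = Melanotan II plus saturating MCL0020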
Target sequence (P32245 whole entry, looked up): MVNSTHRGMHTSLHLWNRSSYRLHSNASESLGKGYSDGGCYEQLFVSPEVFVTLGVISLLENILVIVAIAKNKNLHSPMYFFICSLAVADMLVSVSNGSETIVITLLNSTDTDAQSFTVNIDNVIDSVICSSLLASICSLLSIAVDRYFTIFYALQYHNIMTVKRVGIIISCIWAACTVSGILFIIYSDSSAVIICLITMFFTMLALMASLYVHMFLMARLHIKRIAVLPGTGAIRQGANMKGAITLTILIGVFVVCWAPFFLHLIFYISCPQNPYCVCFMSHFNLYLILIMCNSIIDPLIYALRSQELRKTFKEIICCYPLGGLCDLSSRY
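Assay system: human MC4R-expressing U2OS cells; reagent: Melanotan II stimulation of cells; dosing: 6.5 µM single dose; timing: compound 30 min, challenge 1 h, detection 1 h; signal: TR-FRET cAMP assay; replicates: one well per compound, no replicates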
MC4R barr agon: agonists of human melanocortin 4 receptor (MC4R) beta-arrestin; P32245; AID 540308; 0.98% of 360,000 active; U2OS MC4R beta-arrestin complementation, luminescence; percent of melanotan II response, DMSO zero; activation, % at 8.9 µM;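 active = activation above a per-plate cutoff, the mean activation of sample wells on that plate plus 3 SD, cut at about 8% in these data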
PG9 binder conf: confirmation of small molecules binding HIV-1 gp120 antibody PG9. inhibition, % at 6.7 µM. TR-FRET PG9 antibody binding, biochemical. AID 651571. shares compounds with PG9 Ab binder. 90% of 1,500 active; in the data active = inhibition above about 9%
PGV04 counter: binds control antibody PGV04 in PG9 binder counter-screen; shares compounds with PG9 Ab binder; TR-FRET PGV04 antibody-gp120 binding, biochemical; inhibition, % at 6.7 µM; 95% of 1,500 active; AID 651604; in the data active = inhibition above about 9.5%
PG9 binder DR: small molecules binding HIV-1 gp120 antibody PG9. TR-FRET PG9 antibody-gp120 binding inhibition. AID 651848. IC50, µM. 95 tested, under 10 active. shares compounds with PG9 Ab binder; in the data active = IC50 below about 10 µM
PGV04 DR counter: binds control antibody PGV04 in PG9 counter-screen. shares compounds with PG9 Ab binder. 20% of 95 active. TR-FRET binding to control antibody PGV04. IC50, µM
PG126 binding DR: PG126 binding, dose response counter-screen | TR-FRET binding to antibody PG126, counterscreen | shares compounds with PG9 Ab binder | IC50, µM | 20% of 95 active | AID 651939
* hit, by the source's call. Hits are enriched below; roughly 2.5% of the tested compounds scored in any of these assays. Cut-off read from the data, not from the text of the source, unless noted: active = IC50 below about 9 µM; inactive = the rest.

`O=C(Cc1ccc(NC(=O)C2CCCN(C(=O)c3ccccc3)C2)cc1)Nc1cccc(C(=O)N2CCCC2)c1` (stereo not drawn) gave Rev-erbA mod 0.1 and PG9 Ab binder -1.8.
Screening COc1ccccc1NC(=S)OC1CCC12CCC(c1ccccc1)CC2 (stereo not drawn) returned Rev-erbA mod 4.1.
Screening COc1cccc(-c2csc(N3CCN(CC(=O)NNC(=O)c4ccco4)CC3)n2)c1 returned Rev-erbA mod 1.5, NTR1 ag 0.5, PG9 Ab binder -0.9, MC4R antag cAMP 5.7 and MC4R barr agon -4.2.
COC(=O)c1cc(NC(=O)c2ccc(-c3ccccc3)cc2)ccc1Cl was read as Rev-erbA mod 16.6, NTR1 ag 5.3, PG9 Ab binder 10.3*, MC4R antag cAMP 1.7, MC4R barr agon 9.3*, PG9 binder conf 13.1* and PGV04 counter 22.4*.
For O=[N+]([O-])CC(c1ccccc1)c1c[nH]c2ccccc12 (stereo not drawn) the results were Rev-erbA mod 1.3, NTR1 ag 3.9, PG9 Ab binder 1.8, MC4R antag cAMP 1.1 and MC4R barr agon 0.0.
Cc1ccc(S(=O)(=O)c2nnn3c2nc(NC2CCN(Cc4ccccc4)CC2)c2ccccc23)cc1C was read as NTR1 ag 1.8, MC4R antag cAMP 4.4 and MC4R barr agon -2.7.
For O=C(C1=C(O)C(=O)N(CCN2CCOCC2)C1c1cccc(F)c1)c1cc2ccccc2o1 (stereo not drawn) the results were Rev-erbA mod 0.3, NTR1 ag -1.3, PG9 Ab binder 24.1*, MC4R antag cAMP 9.6, MC4R barr agon -1.6, PG9 binder conf 33.8* and PGV04 counter 45.4*.
`Cc1ccc(OCc2nn3c(-c4ccco4)nnc3s2)cc1` gave Rev-erbA mod -5.0, NTR1 ag -0.9, PG9 Ab binder 1.8, MC4R antag cAMP 5.6 and MC4R barr agon -1.3.
CC(Sc1cnc2ccccc2n1)C(=O)O (stereo not drawn) was read as Rev-erbA mod 8.4, NTR1 ag 0.3, PG9 Ab binder 12.6*, MC4R antag cAMP 25.2, MC4R barr agon -1.1, PG9 binder conf 17.8* and PGV04 counter 22.6*.
O=C(CCn1nnc(-c2cccs2)n1)N1CCCCC1 was read as Rev-erbA mod -0.2.
For CC1CCN(C(=O)c2ncn3c2c(=O)[nH]c2ccc(Br)cc23)CC1 the results were Rev-erbA mod 6.5, PG9 Ab binder 9.1*, MC4R antag cAMP -1.8, MC4R barr agon 0.9, PG9 binder conf 13.7* and PGV04 counter 17.8*.
`COC(=O)[C@]12C[C@H](CC(=O)NCCC(C)C)C(=O)N(Cc3cccc4ccccc34)C1=C[C@H](C(C)C)O[C@@H]2C1CC1` gave Rev-erbA mod -0.9.
For FC(F)(F)c1nc(=S)c2ccccc2[nH]1 the results were Rev-erbA mod -1.8, PG9 Ab binder 17.3*, MC4R antag cAMP 21.3, MC4R barr agon -1.2, PG9 binder conf 10.7* and PGV04 counter 9.9*.
`Oc1cccc(Oc2ncc(C(F)(F)F)cc2Cl)c1` gave Rev-erbA mod -1.5, NTR1 ag 17.7, PG9 Ab binder 0.5, MC4R antag cAMP -4.7 and MC4R barr agon -0.7.
Screening N#Cc1c(-c2ccccc2)nc(SCC(=O)Nc2ccc(OC(F)(F)Cl)cc2)[nH]c1=O returned Rev-erbA mod -0.2, NTR1 ag -0.9, PG9 Ab binder 8.8*, MC4R antag cAMP 9.2, MC4R barr agon -2.5, PG9 binder conf 18.0* and PGV04 counter 22.2*.
For Cc1nc2ccc(S(=O)(=O)NCC(=O)NCc3ccccc3Cl)cc2s1 the results were Rev-erbA mod 5.8.
COC(=O)C1=C(C)N(Cc2ccccc2C(F)(F)F)C(=NCC2CC2)NC1c1cccc(F)c1 (stereo not drawn) was read as Rev-erbA mod -4.2 and PG9 Ab binder 0.7.
`CCCCCC[C@@H](CC)CN(C(=O)Oc1ccccc1)c1ccccc1` gave Rev-erbA mod -3.5.
Screening COc1ccccc1-c1ccc2c(c1)C(C)(Cc1ccc(Cl)cc1)C(=O)N2 (stereo not drawn) returned Rev-erbA mod -5.4, PG9 Ab binder -0.9, MC4R antag cAMP 13.1 and MC4R barr agon 1.0.
`c1ccc(Cc2nnc(Sc3ccccc3)c3ccccc23)cc1` gave Rev-erbA mod 3.4, NTR1 ag 19.3, PG9 Ab binder 28.6*, MC4R antag cAMP 24.6, MC4R barr agon -0.9, PG9 binder conf 28.7* and PGV04 counter 36.4*.
Screening COc1ccc(C(=O)Nc2nnc(Cc3ccc(OC)c(OC)c3)s2)cc1 returned Rev-erbA mod 3.3, NTR1 ag 0.5, PG9 Ab binder 9.5*, MC4R antag cAMP 8.1, MC4R barr agon 0.8, PG9 binder conf 10.9* and PGV04 counter 19.6*.
Cc1cc(SCC(=O)Nc2ncc(Cl)cc2Cl)nc2ccccc12 was read as Rev-erbA mod 11.0, NTR1 ag 8.7, PG9 Ab binder 12.3*, MC4R antag cAMP 1.1, MC4R barr agon -0.3, PG9 binder conf 15.1* and PGV04 counter 20.5*.
`O=C(NC1CCCC1)C1C2C=CC3(CN(Cc4cccs4)C(=O)C13)O2` (stereo not drawn) gave Rev-erbA mod -0.5, NTR1 ag -2.1, PG9 Ab binder 28.8*, MC4R antag cAMP 6.9, MC4R barr agon 0.0, PG9 binder conf 8.5 and PGV04 counter 9.2.
Screening COc1ccc(-n2c(=S)[nH]c3c(oc4ccccc43)c2=O)cc1 returned Rev-erbA mod -0.3, NTR1 ag 1.2, PG9 Ab binder 25.9*, MC4R antag cAMP 23.2, MC4R barr agon -0.2, PG9 binder conf 13.3*, PGV04 counter 11.7*, PG9 binder DR >67.1, PGV04 DR counter inactive and PG126 binding DR inactive.
